# Bioassay records deposited in PubChem BioAssay by several laboratories.
# A selection: hits, their analogues and other compounds. The true share with any hit is near 1.9%.
# SENP1 FRET inh = human SENP1 catalytic domain inhibitors, primary screen, biochemical, FRET, uHTS; recombinant SENP1 catalytic domain, CyPet-SUMO1-YPet FRET cleavage; Sentrin-specific protease 1 (Homo sapiens), Q9P0U3; 0.21% of 360,000 active; inhibition, % at 10 µM;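 active = inhibition at least 30% at 10 µM, raw YFP signal under a set limit, fluorescence ratio 0.5 to 1.5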;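 note: 0% = enzyme with DMSO and 100% = no enzyme wells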
#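 Controls: no-enzyme wells low, DMSO-plus-enzyme wells high control. Test system: human recombinant His6-tagged SENP1 catalytic domain enzyme. Reagent: SFCypet-SUMO1-SFYpet FRET protein substrate, 25 nM final. Doses: one dose per compound, 10 µM, 0.5% DMSO. Detection: FRET, CFP and YFP emission. Timing: 50 min reaction at room temperature.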
# ADAM17 inh = ADAM17 inhibitors, primary screen, biochemical, QFRET; inhibition, % at 6.95 µM; recombinant ADAM17, EDANS/DABCYL FRET peptide cleavage; 0.83% of 370,000 active; Disintegrin and metalloproteinase domain-containing protein 17 (Homo sapiens), P78536; AID 720648, 2013;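 active = inhibition above the mean of compounds lying between control limits plus 3 SD, set per campaign, cut at about 8.5% in these data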;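 note: 0% = DMSO-only wells as the low control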
# ADAM10 inh = human ADAM10 inhibitors, primary screen, biochemical, QFRET, HTS. Disintegrin and metalloproteinase domain-containing protein 10 (Homo sapiens), O14672. recombinant ADAM10, EDANS/DABCYL FRET peptide cleavage, 3 h. inhibition, % at 7 µM. 0.62% of 370,000 active. AID 720582, 2013;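 active = inhibition above a per-campaign cutoff equal to the mean of compounds falling between control-based bounds plus 3 SD, cut at about 20% in these data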;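 note: 0% = DMSO wells while the 100% control is not disclosed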
# Target sequence (O14672 214-748 limits assumed): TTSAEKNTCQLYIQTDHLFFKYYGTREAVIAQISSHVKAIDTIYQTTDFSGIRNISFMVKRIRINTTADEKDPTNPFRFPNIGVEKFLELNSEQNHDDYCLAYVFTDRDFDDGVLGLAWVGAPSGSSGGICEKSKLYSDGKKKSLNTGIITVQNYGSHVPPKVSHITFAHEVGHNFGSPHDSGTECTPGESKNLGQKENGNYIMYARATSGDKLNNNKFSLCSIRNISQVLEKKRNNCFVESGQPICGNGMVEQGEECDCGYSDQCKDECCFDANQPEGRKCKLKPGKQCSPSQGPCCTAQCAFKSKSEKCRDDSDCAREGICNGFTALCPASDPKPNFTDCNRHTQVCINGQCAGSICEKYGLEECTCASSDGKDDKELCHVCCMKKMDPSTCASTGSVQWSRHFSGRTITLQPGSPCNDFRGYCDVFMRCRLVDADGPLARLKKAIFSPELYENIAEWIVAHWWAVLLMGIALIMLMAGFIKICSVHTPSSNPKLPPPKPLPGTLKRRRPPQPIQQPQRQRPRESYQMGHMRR
# FAS TE block = FAS thioesterase domain inhibitors, primary screen, biochemical, fluorescence intensity, uHTS; Fatty acid synthase (Homo sapiens), P49327; recombinant FAS-TE, OMFH fluorogenic substrate, fluorescence endpoint; inhibition, % at 15 µM; 0.67% of 360,000 active;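 active = compounds whose normalised, plate-corrected inhibition of enzyme fluorescence in the single-dose primary screen is 50% or more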;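 note: 0% = DMSO with enzyme and 100% = substrate without enzyme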
# ADAM10 counter = ADAM10 inhibitors, counter-screen for ADAM17 exosite inhibitor project, biochemical, FRET, human ADAM10; AID 743256, 2014; recombinant ADAM10, EDANS/DABCYL FRET peptide cleavage, 3 h; inhibition, % at 6.95 µM; shares compounds with ADAM17 inh; 47% of 2,900 active;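 active = mean inhibition over the triplicate runs exceeds the activity threshold set in the earlier primary screen, cut at about 20% in these data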;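 note: 0% = DMSO wells and 100% = marimastat wells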
# ADAM17 confirm = ADAM17 inhibitors, hit retest, confirmation, biochemical, QFRET peptide cleavage. AID 743257, 2014. inhibition, % at 6.95 µM. shares compounds with ADAM17 inh. 65% of 2,900 active. recombinant ADAM17, EDANS/DABCYL QFRET peptide cleavage;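 active = mean inhibition across replicates above the hit cutoff set in the primary screen, cut at about 8.5% in these data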;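 note: 0% = DMSO wells and 100% = marimastat wells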
# * marks the source's active call; other numbers are inactive results; nt = not tested or not shown.
SMILES,SENP1 FRET inh,ADAM17 inh,ADAM10 inh,FAS TE block,ADAM10 counter,ADAM17 confirm
CC1C(=O)N(Cc2cn(CCC3OCCO3)nn2)CCS(=O)(=O)N1Cc1ccc(-c2ccc(Cl)cc2)cc1 (configuration not stated),1,8.6*,15,11,13,5
Cc1ccccc1Oc1cc(NC(=O)CCCn2nc(C)c([N+](=O)[O-])c2C)cc([N+](=O)[O-])c1,7,8,19,40,nt,nt
COc1ccc(C(C)C)cc1S(=O)(=O)Nc1ccccn1,3,10*,10,-6,-15,-6
COc1cccc(-c2ccc(CN3C(C(C)C)C(=O)N(Cc4cn(CCC5OCCO5)nn4)CCS3(=O)=O)cc2)c1OC (configuration not stated),4,13*,8,0,14,7
CSc1ncccc1C(=O)OCC(=O)Nc1ccc(S(=O)(=O)N2CCCC2)cc1,2,9.5*,9,10,1,6
O=c1[nH]c(C2CCN(S(=O)(=O)Cc3ccccc3)CC2)nc2c1nnn2Cc1ccccc1,1,4,-1,6,nt,nt
CNS(=O)(=O)c1cccc(C(=O)OCC(=O)NC2CCCC2)c1,-1,8.9*,11,-6,7,4
O=C(NCC1COCCO1)C1CCN(S(=O)(=O)c2ccc(Br)s2)CC1 (configuration not stated),nt,3,-9,nt,nt,nt
CCN(CC(=O)NCc1cccs1)S(=O)(=O)c1cccc(C(C)=O)c1,5,0,7,0,nt,nt
COc1ccc(CC(=O)N2CCC(c3ccccc3)C2)cc1 (configuration not stated),0,2,4,-4,nt,nt
COC(=O)c1cccc(NC(=O)Nc2ccc(Cl)cc2)c1,1,3,5,-2,nt,nt
O=C(Nc1ccccc1)C1=C[C@H](c2ccc(Br)cc2)C[C@H](OCc2ccc(CO)cc2)O1,1,10*,18,20,29*,24*
CCc1ccc(C(=O)/C=C2\Sc3ccccc3NC2=O)cc1,3,8.8*,16,-4,11,11*
C=CCN1[C@H](CC(C)C)COc2cc(N3CCCC3)ccc2S1(=O)=O,nt,-7,-5,nt,nt,nt
COc1ccc(N=C2C(=Nc3ccc(OC)cc3)N(c3ccc(OC)cc3)C(=S)N2C(=O)c2ccc(OC)cc2)cc1,2,-3,8,19,nt,nt
C=C(C)COc1ccc(-c2nc(N)ncc2-c2ccc(OC)c(OC)c2)c(O)c1,0,2,5,14,nt,nt
O=C(Nc1ccc(Cl)c(Cl)c1)C1CCCN(c2nnc(-n3cccc3)s2)C1 (configuration not stated),nt,11*,16,nt,30*,15*
COC(=O)C1=C(C)N(C)C(=NCc2cc(OC)c(OC)c(OC)c2)NC1c1cccc(C(F)(F)F)c1 (configuration not stated),nt,-1,-2,nt,nt,nt
Cc1ccc(S(=O)(=O)N(CC(=O)NC2CCC(C)CC2)c2cc(C)cc(C)c2)cc1 (configuration not stated),nt,1,0,nt,nt,nt
Cc1ccc(SCc2cc(=O)c3c(=O)n(-c4ccccc4)[nH]c3[nH]2)cc1,3,10*,2,-2,22*,14*
CC(C)=CCc1c([C@@H]2CCc3ccc(O)cc3O2)cc2c(c1O)OC(C)(C)C=C2,-1,nt,nt,6,nt,nt
Cc1ccc(COc2ccc(Br)cc2/C=N/O)cc1,4,8.8*,17,-11,34*,17*
CCOC(=O)[C@]12CCCCC/C=C\1N(Cc1ccc(OC)cc1)C(=O)[C@H]2CC(=O)NCC1CCCCC1,nt,13*,11,nt,9,5
O=C(c1[nH]c(C(F)(F)F)nc1-c1ccccc1)N1CCC(Cc2ccccc2)CC1,0,12*,6,-4,8,7
O=C(COC(=O)c1ccccc1)NCc1cccs1,1,5,8,-8,nt,nt
SMILES,SENP1 FRET inh,ADAM17 inh,ADAM10 inh,FAS TE block,ADAM10 counter,ADAM17 confirm
CCOC(=O)c1oc2cc(O)cc(C)c2c(=O)c1-c1cscn1,0,10*,13,-8,7,4
COC(=O)C1CN(Cc2cn(Cc3ccc(C)cc3)nn2)CCS(=O)(=O)N1Cc1ccc(C)cc1 (configuration not stated),nt,6,9,nt,nt,nt
C=C(C)C#CCNCc1ccccc1,nt,-4,-6,nt,nt,nt
C[C@@H](OC(=O)N1CCCCC1)[C@H]1O[C@]2(C)CCCC[C@H]1O2,3,9.4*,9,-8,13,9
CCCCOc1cc(C)nc(NCc2ccccc2)n1,2,11*,14,17,16,8
O=C(NC1CCCCN(Cc2cccc(Cl)c2)C1=O)c1ccc(-c2ccccc2)cc1 (configuration not stated),nt,0,0,nt,nt,nt
CC(=O)c1ccccc1OCC(=O)Nc1cccc(S(=O)(=O)N2CCCC2)c1,3,9.3*,-11,14,10,4
CCOc1ccc(NC(=O)COC(=O)c2cc(S(=O)(=O)N3CCCC3)ccc2C)cc1,2,9.4*,5,22,16,7
COc1cc(/C=C2\SC(=S)N(NC(=O)c3ccccc3OC)C2=O)ccc1O,9,11*,19,0,23*,11*
Cc1c(Cl)cccc1Nc1nc(N)nc(CSc2nc3ccccc3s2)n1,-2,9.5*,16,23,20,11*
O=C(c1cc(-c2ccccc2)nc2ccccc12)N1CCN(c2ccccc2O)CC1,0,14*,13,18,29*,19*
COc1ccc(OC)c(CN2C(=O)COc3ccccc3C2c2nnnn2C2CCCC2)c1 (configuration not stated),nt,-1,1,nt,nt,nt
C[C@@H]1CC[C@]2(O[C@H](CCO)C[C@@H](O)[C@@H]2O)O1,2,8.8*,8,-6,10,4
CCC(C)Nc1nc(C)nc2c1nnn2Cc1ccccc1 (configuration not stated),nt,1,6,nt,nt,nt
CCCCN(C=O)c1c(CC)nc2c(OCc3ccc(C(F)(F)F)cc3)cccn12,-3,1,5,29,nt,nt
COCCOc1ccc(C(F)(F)F)cc1NC(=O)CN1C(=O)NC2(CCCc3ccccc32)C1=O (configuration not stated),-1,9.7*,17,22,16,10*
